One data set has as its system Plasmodium falciparum. The data set can be described thus: Antiplasmodium activity against chloroquine-sensitive Plasmodium falciparum NF54 assessed as inhibition of [3H[hypoxanthine incorporation. It is filed as functional, organism-based. The method in brief: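 Run at Swiss TPH on P. falciparum NF54 (3D7 is a clone of it). Read-out is 3H-hypoxanthine incorporation. IC50 is the mean of ≥2 experiments.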

Data set [1] is described as follows: Apparent permeability of the compound from apical to basal side of human Caco2 cells at 10 uM after 60 mins. It is filed as ADME, cell-based. The note with it: Caco-2. The method in brief: (§1)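 Apical and basal chambers in HBSS, pH 7.4. Compound at 10 μM added to the donor side at time zero. Donor and acceptor chambers both sampled after 60 min at 37 °C. A>B permeability reported in 10^-6 cm/s, plus efflux ratio.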
For orientation: Caco-2 monolayers are a common model of the intestinal barrier.

Data set [2] is described as follows: Metabolic stability in human hepatic microsomes assessed as % turnover at 1 uM after 40 mins by LC/MS/MS analysis. The following applies: liver microsomes. (Liver microsomes are a subcellular fraction often used to study metabolism.)
The test system of data set [3] is Plasmodium berghei. The data set can be described thus: Antimalarial activity against GFP-transfected Plasmodium berghei ANKA infected in mouse assessed as change in host survival time at 50 mg/kg, sc administered QD for 4 days relative to untreated control. The format is functional, organism-based. Also noted: dose 50 mg/kg. The method in brief:
(§2)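 Peters 4-day test: 50 mg/kg given sc once daily for 4 days. Parasitemia reduction and survival days are compared against infected, untreated control animals.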

Data set [4] relates to Plasmodium berghei. The data set can be described thus: Antimalarial activity against GFP-transfected Plasmodium berghei ANKA infected in mouse assessed as reduction in parasitemia at 50 mg/kg, sc administered QD for 4 days relative to vehicle-treated control. The format is functional. More on the design: scale not given: the % may be the effect or the level left. The note with it: route subcutaneous. Put shortly: as §2

Data set [5] is described as follows: Kinetic solubility of the compound in phosphate buffered saline after 2 hrs at pH 7.4. The format is physicochemical. The following applies: read-out: Kinetic_solubility. The method in brief: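 Kinetic solubility measured in PBS, pH 7.4.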
Data set [6] in a line: Efflux ratio of apparent permeability across human Caco2 cells at 10 uM after 60 mins. The format is ADME, cell-based. The note with it: Caco-2. The method in brief: as §1
Data set [7] is described as follows: […]-phosphate buffered saline partition coefficient, log D after 5 hrs by LC-UV analysis at pH 7.4. The following applies: octan-1-ol/phosphate buffered saline. The format is physicochemical. Put shortly: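 Log D from partition between octan-1-ol and phosphate-buffered PBS at pH 7.4.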

pIC50: −log10 of the molar value. Values after ≈ are worked out from the molar mass of the structure shown. Active and inactive are the calls of the source. No cut-off for these calls is given here. A value given as a limit tells only on which side of the number the result lay.

For orientation: pIC50 means −log10 of the IC50, conventionally taken in molar units. In the case of `CCOc1nnc(C)c2c(C)n(-c3cccc(OC)c3)nc12`, the pIC50 in the data set on Plasmodium falciparum was 4.79.

For `O=C(Cc1ccccc1)Nc1cccc2[nH]c(C(F)(F)F)nc12`, the negative logarithm of the IC50 (pIC50) in the data set on Plasmodium falciparum was < 4.00.

`CCCCN1CN=C(Nc2nc(C)c3ccccc3n2)NC1`: the pIC50 with Plasmodium falciparum is 5.80.

Turning to `Cc1nnc(Cl)c2nn(-c3ccccc3)c(C)c12`, the pIC50 with Plasmodium falciparum is 6.37.

Broadly, the Papp A→B is the apparent permeability from the apical to the basolateral side of a cell layer. Broadly, the efflux ratio is the permeability from basolateral to apical divided by that in the opposite direction, in the common usage. One may read the logD as the decadic logarithm of the distribution of all forms, ionised or not, between an organic phase and buffer at a given pH. Take `c1ccn2c(Sc3ncnc4sccc34)nnc2c1`: the Papp A→B at 1 h, 10 µM in data set [1] was found to be 50 ×10⁻⁶ cm/s. Besides, the % turnover at 40 min, 1 µM in data set [2] was found to be 50%. In addition, the outcome with Plasmodium berghei [3] was inactive. For the same molecule, in the data set with Plasmodium berghei [4], the Activity is reported as 34%. For the same molecule, the solubility kinetic at 2 h in data set [5] was found to be 20 µM (≈ 5.71 µg/mL). Further, the negative logarithm of the IC50 (pIC50) in the data set with Plasmodium falciparum was 6.82. Besides, the efflux ratio at 1 h, 10 µM in data set [6] worked out at 0.28. In addition, in data set [7], the log distribution coefficient (logD) at 5 h is > 3.8.

Turning to `O=C(Nc1cccc2[nH]c(C(F)(F)F)nc12)c1ccc(Cl)cc1`, the negative logarithm of the IC50 (pIC50) with Plasmodium falciparum is 4.96.

With `COc1cccc(-n2nc3c(C)nnc(C)c3c2C)c1`, the negative-log IC50 (pIC50) in the data set on Plasmodium falciparum is < 4.00.

For `COc1ccc(CNc2cccc3[nH]c(C(F)(F)F)nc23)cc1`, the pIC50 in the data set with Plasmodium falciparum was 5.41.

Regarding `Cn1c(Sc2ncnc3sccc23)nnc1C1CC1`, in the data set with Plasmodium falciparum, the pIC50 was 5.83.

In the case of `COc1ccc(CNc2cccc3[nH]c(C)nc23)cc1`, the negative logarithm of the IC50 (pIC50) in the data set with Plasmodium falciparum is 5.00.

On to `Cc1nc(NC2=NCCC(=O)N2)nc2ccccc12`, for which the pIC50 with Plasmodium falciparum is < 4.00.

Consider `Cc1ccc(-n2c(Sc3ncnc4sccc34)nnc2N2CCCC2)cc1`, for which, in the data set with Plasmodium falciparum, the pIC50 is 6.82.

As for `Cc1nnc(Cl)c2nn(-c3cccc(Cl)c3)c(C)c12`, in the data set with Plasmodium falciparum, the negative-log IC50 (pIC50) was 6.55.

In the case of `Cc1sc2ncnc(Sc3nnc(C(F)(F)F)n3C)c2c1C`, the pIC50 in the data set with Plasmodium falciparum is 5.29.

For the molecule `CCOc1ccc(-n2nc3c(Cl)nnc(C)c3c2C)cc1`, in the data set with Plasmodium falciparum, the negative-log IC50 (pIC50) was 6.47.

In the case of `c1ccc(-c2csc3ncnc(Sc4nnc5ccccn45)c23)cc1`, in the data set on Plasmodium falciparum, the pIC50 is 5.57.

For the molecule `Cc1ccc(S(=O)(=O)Nc2cccc3[nH]c(C(F)(F)F)nc23)cc1`, the pIC50 with Plasmodium falciparum was < 4.00.

As for `COc1nc(NC(=N)N)nc2ccc(C)cc12`, in the data set on Plasmodium falciparum, the negative-log IC50 (pIC50) is 6.13.

Regarding `Cc1nnc(C)c2c(C)n(-c3ccc4c(c3)OCO4)nc12`, the negative logarithm of the IC50 (pIC50) in the data set with Plasmodium falciparum is < 4.00.

With `Cc1nnc(Cl)c2nn(-c3ccc(Cl)cc3)c(C)c12`, in the data set with Plasmodium falciparum, the negative logarithm of the IC50 (pIC50) is 6.38.

`Fc1ccc(CNc2cccc3[nH]c(C(F)(F)F)nc23)cc1`: in data set [1], the Papp A→B at 1 h, 10 µM stood at 1.5 ×10⁻⁶ cm/s. Further, the % turnover at 40 min, 1 µM in data set [2] worked out at 19%. In data set [5], the solubility kinetic at 2 h was < 5 µM. In addition, the negative logarithm of the IC50 (pIC50) in the data set on Plasmodium falciparum is 6.31. Further, the efflux ratio at 1 h, 10 µM in data set [6] turned out to be 0.43. Further, the log distribution coefficient (logD) at 5 h in data set [7] was 2.

Regarding `Cc1ccc(-n2nc3c(C)nnc(C)c3c2C)cc1`, in the data set on Plasmodium falciparum, the negative logarithm of the IC50 (pIC50) was < 4.00.

In the case of `CCc1nnc(Sc2ncnc3sccc23)[nH]1`, the pIC50 in the data set with Plasmodium falciparum is 5.94.

For `CC(=O)/N=C(/NC(C)=O)Nc1nc(C)c2cc(C)ccc2n1`, in the data set on Plasmodium falciparum, the negative-log IC50 (pIC50) was 5.43.

Take `Cc1nnc(N2CCOCC2)c2nn(-c3ccccc3)c(C)c12`: in the data set with Plasmodium falciparum, the negative-log IC50 (pIC50) was < 4.00.

Regarding `Cc1ccc(-n2nc3c(Cl)nnc(C)c3c2C)cc1`, in the data set on Plasmodium falciparum, the negative logarithm of the IC50 (pIC50) is 6.51.

Consider `Cc1sc2ncnc(Sc3nnc4ccccn34)c2c1C`, for which the pIC50 in the data set on Plasmodium falciparum was 6.34.

For the origin of these results see ChEMBL document CHEMBL2086373, “Identification and In-Vitro ADME Assessment of a Series of Novel Anti-Malarial Agents Suitable for Hit-to-Lead Chemistry” (ACS Med Chem Lett, 2012).
